# Assay results taken from ChEMBL document CHEMBL2413033, “Design and synthesis of novel series of 5-HT6 receptor ligands having indole, a central aromatic core and 1-amino-4 methyl piperazine as a positive ionizable group” (Bioorg Med Chem, 2013).
# Columns and labels:
# Assay type in all cases: functional, cell-based
# [1] = molecular target: 5-hydroxytryptamine receptor 7 (Homo sapiens) (UniProt P34969); assay: Antagonist activity at human recombinant 5HT7 receptor expressed in HEK293 cells assessed as inhibition of 5HT-induced cAMP accumulation at 10 uM pretreated for 10 mins before 5HT addition measured after 1 hr relative to control
# Chain of 5-hydroxytryptamine receptor 7 (Homo sapiens) (P34969 whole entry): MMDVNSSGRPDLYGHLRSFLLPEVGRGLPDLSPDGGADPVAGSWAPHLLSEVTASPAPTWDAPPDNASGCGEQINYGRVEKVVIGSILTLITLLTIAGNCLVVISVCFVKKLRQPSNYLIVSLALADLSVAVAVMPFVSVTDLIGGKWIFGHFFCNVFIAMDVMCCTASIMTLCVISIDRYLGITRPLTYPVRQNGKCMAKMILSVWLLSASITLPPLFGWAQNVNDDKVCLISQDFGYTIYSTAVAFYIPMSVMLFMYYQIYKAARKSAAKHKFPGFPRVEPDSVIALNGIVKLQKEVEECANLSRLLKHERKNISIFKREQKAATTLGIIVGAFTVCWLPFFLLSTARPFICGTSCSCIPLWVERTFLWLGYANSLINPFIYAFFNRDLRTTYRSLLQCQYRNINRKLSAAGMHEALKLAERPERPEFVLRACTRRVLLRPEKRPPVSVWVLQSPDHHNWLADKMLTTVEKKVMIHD
# Outline: (§1)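 Cells kept at 37 °C under 5% CO2/95% air were suspended in PBS with 2 mM IBMX. They were pretreated with compound (or not) for 10 min, then stimulated with 5-HT for 30 min. HTRF cAMP detection used d2-labelled cAMP and cryptate-labelled anti-cAMP antibody, 1 h at room temperature. Read-out was excitation 314 nm, emission 668 and 620 nm. Results are percent inhibition versus untreated controls.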
# [2] = molecular target: T1, 5-hydroxytryptamine receptor 6 (Homo sapiens, UniProt P50406); assay: Antagonist activity at human recombinant 5HT6 receptor expressed in HEK293 cells assessed as inhibition of 5HT-induced cAMP accumulation pretreated for 10 mins before 5HT addition measured after 1 hr; outline: as §1
# T1 sequence (P50406 whole entry): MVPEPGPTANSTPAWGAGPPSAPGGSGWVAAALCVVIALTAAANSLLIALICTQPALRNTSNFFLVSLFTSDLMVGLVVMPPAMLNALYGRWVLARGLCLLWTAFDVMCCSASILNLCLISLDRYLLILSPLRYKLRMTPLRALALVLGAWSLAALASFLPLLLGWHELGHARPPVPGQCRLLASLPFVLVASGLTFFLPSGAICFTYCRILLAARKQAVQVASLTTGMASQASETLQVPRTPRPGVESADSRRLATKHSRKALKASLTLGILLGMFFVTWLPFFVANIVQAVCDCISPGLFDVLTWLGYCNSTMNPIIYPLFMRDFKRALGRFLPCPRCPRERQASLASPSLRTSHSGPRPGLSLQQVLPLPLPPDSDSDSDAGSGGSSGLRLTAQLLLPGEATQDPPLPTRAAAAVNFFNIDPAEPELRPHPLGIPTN
# [3] = molecular target: T1, 5-hydroxytryptamine receptor 6; assay: Antagonist activity at human recombinant 5HT6 receptor expressed in HEK293 cells assessed as inhibition of 5HT-induced cAMP accumulation at 10 uM pretreated for 10 mins before 5HT addition measured after 1 hr relative to control; outline: as §1
# [4] = molecular target: 5-hydroxytryptamine receptor 4 (Homo sapiens) (UniProt Q13639); assay: Antagonist activity at human recombinant 5HT4 receptor expressed in HEK293 cells assessed as inhibition of 5HT-induced cAMP accumulation at 10 uM pretreated for 10 mins before 5HT addition measured after 1 hr relative to control; outline: as §1
# Chain of 5-hydroxytryptamine receptor 4 (Homo sapiens) (Q13639 whole entry): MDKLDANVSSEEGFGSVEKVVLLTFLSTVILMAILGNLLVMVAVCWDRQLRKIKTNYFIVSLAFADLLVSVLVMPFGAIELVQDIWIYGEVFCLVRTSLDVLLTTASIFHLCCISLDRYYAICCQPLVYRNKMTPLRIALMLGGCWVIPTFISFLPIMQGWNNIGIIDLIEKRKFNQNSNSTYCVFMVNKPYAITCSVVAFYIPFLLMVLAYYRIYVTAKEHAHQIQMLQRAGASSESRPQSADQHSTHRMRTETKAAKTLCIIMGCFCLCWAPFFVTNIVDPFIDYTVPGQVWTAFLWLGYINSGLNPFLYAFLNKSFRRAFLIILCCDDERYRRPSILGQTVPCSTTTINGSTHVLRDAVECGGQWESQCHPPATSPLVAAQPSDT
Structure (SMILES),inhibition [1] [%],IC50 [2] [µM],inhibition [3] [%],inhibition [4] [%]
CN1CCN(/N=C/c2c(-c3ccccc3)n(S(=O)(=O)c3cccc4c(N(C)C)cccc34)c3ccccc23)CC1,42.2,1.4,85.3,65
Cc1c(/C=N/N2CCN(C)CC2)c2ccccc2n1S(=O)(=O)c1ccc(Cl)c2nonc12,,,27.2,
Cc1c(/C=N/N2CCN(C)CC2)c2ccccc2n1S(=O)(=O)c1ccc(/N=N/c2ccc(N(C)C)cc2)cc1,,,16.1,
Cc1ccc(S(=O)(=O)n2c(C)c(/C=N/N3CCN(C)CC3)c3ccccc32)cc1,,,49.1,
COc1ccc(S(=O)(=O)n2c(-c3ccccc3)c(/C=N/N3CCN(C)CC3)c3ccccc32)cc1,,,31.2,
COc1cc(C)c(Cl)cc1S(=O)(=O)n1c(-c2ccccc2)c(/C=N/N2CCN(C)CC2)c2ccccc21,72.8,7.4,55.3,13
CN1CCN(/N=C/c2c(-c3ccccc3)n(S(=O)(=O)c3ccccc3)c3ccccc23)CC1,34.6,1.8,83.5,79.9
CCc1ccc2ccccc2c1S(=O)(=O)n1c(C)c(/C=N/N2CCN(C)CC2)c2ccccc21,,,12.2,
Cc1c(/C=N/N2CCN(C)CC2)c2ccccc2n1S(=O)(=O)c1ccc(I)cc1,,,13.5,
CC(C)c1ccc(S(=O)(=O)n2c(-c3ccccc3)c(/C=N/N3CCN(C)CC3)c3ccccc32)cc1,,,35.4,
Cc1c(/C=N/N2CCN(C)CC2)c2ccccc2n1S(=O)(=O)c1ccc(F)cc1,12.3,4.74,71.7,83
CN1CCN(/N=C/c2c(-c3ccccc3)n(S(=O)(=O)c3cccc4ccccc34)c3ccccc23)CC1,5,6.6,54,9.4
COc1ccc(NS(=O)(=O)c2ccc(I)cc2)cc1N1CCN(C)CC1,5,,,5.8
Cc1ccc(S(=O)(=O)n2c(-c3ccccc3)c(/C=N/N3CCN(C)CC3)c3ccccc32)cc1,,,33.2,
CC1CCN(CC[C@H]2CCCN2S(=O)(=O)c2cccc(O)c2)CC1,104,,,
CCCCc1ccc(S(=O)(=O)n2c(-c3ccccc3)c(/C=N/N3CCN(C)CC3)c3ccccc32)cc1,,,14.3,
CN1CCN(/N=C/c2c(-c3ccccc3)n(S(=O)(=O)c3ccc(Cl)cc3)c3ccccc23)CC1,,,30.5,

Structure (SMILES),inhibition [1] [%],IC50 [2] [µM],inhibition [3] [%],inhibition [4] [%]
Cc1c(/C=N/N2CCN(C)CC2)c2ccccc2n1S(=O)(=O)c1ccc(-c2ccc(Cl)cc2)cc1,,,0.1,
CN1CCN(/N=C/c2c(-c3ccccc3)n(S(=O)(=O)c3ccc4ccccc4c3)c3ccccc23)CC1,,,39.6,
Cc1c(/C=N/N2CCN(C)CC2)c2ccccc2n1S(=O)(=O)c1ccc2ccccc2c1,17.1,2.04,78.9,92.2
CN1CCN(/N=C/c2c(-c3ccccc3)n(S(=O)(=O)c3ccc(OC(F)(F)F)cc3)c3ccccc23)CC1,,,38.7,
CN1CCN(/N=C/c2c(-c3ccccc3)n(S(=O)(=O)Cc3ccccc3)c3ccccc23)CC1,,,36.5,
CCCCN(CCCC)c1cccc2c(S(=O)(=O)n3c(-c4ccccc4)c(/C=N/N4CCN(C)CC4)c4ccccc43)cccc12,,,21.8,
CCCCN(CCCC)c1cccc2c(S(=O)(=O)n3c(C)c(/C=N/N4CCN(C)CC4)c4ccccc43)cccc12,,,44.6,
Cc1c(C)c(S(=O)(=O)n2c(-c3ccccc3)c(/C=N/N3CCN(C)CC3)c3ccccc32)c(C)c2c1OC(C)(C)CC2,,,20.6,
CN1CCN(/N=C/c2c(-c3ccccc3)n(S(=O)(=O)c3ccc(I)cc3)c3ccccc23)CC1,,,24.3,
Cc1c(/C=N/N2CCN(C)CC2)c2ccccc2n1S(=O)(=O)c1ccc([N+](=O)[O-])cc1,,,52.4,
CN1CCN(/N=C/c2c(-c3ccccc3)n(S(=O)(=O)c3cn(C)cn3)c3ccccc23)CC1,46.4,3.6,67.4,31.1
Cc1c(/C=N/N2CCN(C)CC2)c2ccccc2n1S(=O)(=O)c1ccc(-c2ccccc2)cc1,,,15.1,
Cc1c(C)c(S(=O)(=O)n2c(-c3ccccc3)c(/C=N/N3CCN(C)CC3)c3ccccc32)c(C)c2c1OC(C)(C)C2,,,22.4,
CN1CCN(/N=C/c2c(-c3ccccc3)n(S(=O)(=O)c3ccc(F)cc3)c3ccccc23)CC1,28.5,2.9,74.2,37.3
Cc1c(/C=N/N2CCN(C)CC2)c2ccccc2n1S(=O)(=O)c1cccc2c(N(C)C)cccc12,,,9.5,
COc1cc(C)c(Cl)cc1S(=O)(=O)n1c(C)c(/C=N/N2CCN(C)CC2)c2ccccc21,18.4,2.4,88.6,17.9
